From publication PMC4672865 (Organic letters, 2015) come the findings set out here.

Structures are written as SMILES.

The target of the assay is DNA polymerase β (pol β) (Homo sapiens, UniProt P06746). The experiment in a line: X-ray crystal structure of ternary complex with DNA. It counts as biochemical. The gist of the method: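 Standard gel assay of pol β: test compound at variable concentrations against a constant dTTP concentration. An observed rate is determined at each inhibitor concentration, rates are plotted against inhibitor concentration, and the data are fit to a hyperbolic decay curve to calculate Ki. Crystal structures are of ternary complexes of test compound with pol β and DNA.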

Broadly, the Ki is the dissociation constant of the complex between target and ligand, obtained from inhibition or displacement. High values mean weaker binding, low ones tighter binding. Turning to `Cc1cn([C@H]2C[C@H](O)[C@@H](COP(=O)(O)CP(=O)(O)NP(=O)(O)O)O2)c(=O)[nH]c1=O` [1a, (α,β)-CH2-(β,γ)-NH-dTTP], the Ki was determined as 2.7 µM.

Regarding `Cc1cn([C@H]2C[C@H](O)[C@@H](COP(=O)(O)NP(=O)(O)CP(=O)(O)O)O2)c(=O)[nH]c1=O` [1b, (α,β)-NH-(β,γ)-CH2-dTTP], the Ki was determined as 23 µM.
